# Assay results: ChEMBL document CHEMBL1123028, “Synthesis and biological effects of novel thiocolchicines. 3. Evaluation of N-acyldeacetylthiocolchicines, N-(alkoxycarbonyl) deacetylthiocolchicines, and O-ethyldemethylthiocolchicines. New synthesis of thiodemecolcine and antileukemic effects of 2-demethyl- and 3-demethylthiocolchicine” (J Med Chem, 1985)
# What was measured:
# [1] = (§1) Lethal dose after the intraperitoneal injection in a group of 10 mice; format: toxicity, organism-based; details: mouse, in vivo, ip
# How it was run: (§2)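 NIH general purpose mice (ca. 20 g) were given a single ip injection in an Emulphor EL-620 mixture. Groups of 10 were used at each of usually at least five dose levels. One set of 10 mice received the emulphor mixture alone as a control for each compound. Survivors were counted 7 days after injection, and LD50 (mg/kg) with 95% confidence interval was derived by probit analysis.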
# Mus musculus [2] = species: Mus musculus; test: MED(minimum effective dose) against P388 lymphocytic leukemia in mice; this dose produced T/C greater than the threshold value of 125; format: functional; set-up: unit: mg/kg
# How it was run: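 P388 leukemia implanted ip in mice, treated on a QD1 × 9 schedule under NCI Developmental Therapeutics Program protocols. Minimum effective dose (mg/kg) taken as the lowest dose giving T/C, as survival of treated versus control animals × 100, above the threshold of 125.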
# Mus musculus [3] = species: Mus musculus; test: Antitumor activity against P388 lymphocytic leukemia in mice; format: functional
# How it was run: (§3)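 P388 lymphocytic leukemia implanted ip in mice, run to NCI Developmental Therapeutics Program protocols. Treatment given on a QD1 × 9 schedule. T/C = median survival time of treated animals / median survival time of untreated controls × 100. Value reported at the dose level giving the highest T/C. Activity requires duplicate tests with T/C ≥ 120%; a reproducible T/C ≥ 175% counts as significant.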
# Mus musculus [4] = species: Mus musculus; test: Compound was evaluated for the antitumor activity against P388 lymphocytic leukemia in mice; format: functional; how it was run: as §3
# Mus musculus [5] = test: as §1; format: toxicity, organism-based; details: in vivo, ip; how it was run: as §2
# Mus musculus [6] = species: Mus musculus; test: Compound was evaluated for the antitumor activity against P388 lymphocytic leukemia in mice; T/C = (days test animal live/days control animals live x100); format: functional; how it was run: as §3
# Mus musculus [7] = species: Mus musculus; test: Compound was evaluated for the antitumor activity against P388 lymphocytic leukemia in mice; T/C = days test animal live/days control animals live x100; format: functional; how it was run: as §3
# Mus musculus [8] = species: Mus musculus; test: Compound was evaluated for the antitumor activity against P388 lymphocytic leukemia in mice;T/C=days test animal live/days control animals live x100); format: functional; how it was run: as §3
Structure (SMILES),LD50 [1] [mg/kg],MED (Mus musculus [2]),Dose (Mus musculus [3]) [mg/kg],T/C (Mus musculus [4]),Binding (Mus musculus [5]) [mg/kg],T/C (Mus musculus [6]),T/C (Mus musculus [7]),T/C (Mus musculus [8])
COc1cc2c(c(OC)c1OC)-c1ccc(SC)c(=O)cc1[C@@H](NC=O)CC2,58.2,<0.75,0.75,171,,,,
CN[C@H]1CCc2cc(OC)c(OC)c(OC)c2-c2ccc(SC)c(=O)cc21,,50,100,,> 100,131,,
CCOC(=O)N[C@H]1CCc2cc(OC)c(OC)c(OC)c2-c2ccc(SC)c(=O)cc21,,0.38,1.5,,,,172,
COc1cc2c(c(OC)c1OC)-c1ccc(SC)c(=O)cc1[C@@H](NC(=O)c1ccccc1)CC2,40,<2.5,2.5,,,155,,
CCOCC(=O)N[C@H]1CCc2cc(OC)c(OC)c(OC)c2-c2ccc(SC)c(=O)cc21,5.1,0.38,1.5,,,,,229
COc1c(O)cc2c(c1OC)-c1ccc(SC)c(=O)cc1[C@@H](NC(C)=O)CC2,,1.25,5,194,,,,
COc1cc2c(c(OC)c1OC)-c1ccc(SC)c(=O)cc1[C@@H](NC(=O)C(F)(F)F)CC2,0.9,0.32,0.62,148,,,,
COc1cc2c(c(OC)c1OC)-c1ccc(SC)c(=O)cc1[C@@H](NC(C)=O)CC2 [THIOCOLCHICINE],,0.05,0.18,193,,,,
COc1cc2c(c(OC)c1OC)-c1ccc(OC)c(=O)cc1[C@@H](NC(C)=O)CC2 [COLCHICINE],,0.06,0.5,245,,,,
CCCCOC(=O)N[C@H]1CCc2cc(OC)c(OC)c(OC)c2-c2ccc(SC)c(=O)cc21,81,<3,3,,,142,,
COc1cc2c(c(OC)c1OC)-c1ccc(SC)c(=O)cc1[C@@H](NC(=O)Oc1ccccc1)CC2,> 50,2.5,5,164,,,,
COc1cc2c(c(OC)c1OC)-c1ccc(SC)c(=O)cc1[C@@H](N(C)C(=O)C(F)(F)F)CC2,18.6,5,10,,,145,,
COc1cc2c(c(OC)c1O)-c1ccc(SC)c(=O)cc1[C@@H](NC(C)=O)CC2,68.1,2.5,10,148,,,,
C=COC(=O)N[C@H]1CCc2cc(OC)c(OC)c(OC)c2-c2ccc(SC)c(=O)cc21,87.5,1.5,3,,,152,,
CCCC(=O)N[C@H]1CCc2cc(OC)c(OC)c(OC)c2-c2ccc(SC)c(=O)cc21,,0.19,1.5,231,,,,
